Reference: ChEMBL document CHEMBL3244146, “Pyranenamines: a new series of antiallergic compounds” (1979)

Assays:
Type in all cases: functional
Rattus norvegicus [1] = assay: Antiallergic activity in rat assessed as inhibition of egg albumin-induced passive cutaneous anaphylaxis at 0.5 mg/kg, iv treated for 30 secs followed by egg albumin-challenge measured after 30 mins relative to control; settings: 0.5 h
Rattus norvegicus [2] = assay: Antiallergic activity in rat assessed as inhibition of egg albumin-induced passive cutaneous anaphylaxis at 25 mg/kg, po treated for 15 mins followed by egg albumin-challenge measured after 30 mins relative to control
How it was run: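 Oral PCA in rats: intradermal antiserum at four back sites (dose giving ~12×12 mm wheal), compound po 48 h later, 15 min before iv challenge with 0.5 mL saline containing 5 mg Evans blue plus 5 mg egg albumin; skin bluing read 30 min after challenge on two axes per wheal; six rats per dose versus ≥6 vehicle controls; percent inhibition from mean wheal size, one-sided t test.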

Rattus norvegicus [3] = assay: Antiallergic activity in iv dosed rat assessed as inhibition of egg albumin-induced passive cutaneous anaphylaxis treated for 30 secs followed by egg albumin-challenge measured after 30 mins; settings: 0.5 h, read-out: ID50 (the source's name)

For CC(=O)NCc1cccc(N/C(C)=C2\C(=O)OC(=O)C(C(C)=O)=C2O)c1, the inhibition in vivo at 0.5 mg/kg (Rattus norvegicus [1]) was 4%.

CCNC(=O)c1cccc(N/C(C)=C2\C(=O)OC(=O)C(C(C)=O)=C2O)c1 showed an inhibition in vivo at 0.5 mg/kg (Rattus norvegicus [1]) of -4%.

CC(=O)C1=C(O)/C(=C(\C)Nc2ccc(OC(=O)NC3C=CC=CC=C3)cc2)C(=O)OC1=O gave an inhibition in vivo at 0.5 mg/kg (Rattus norvegicus [1]) of 22%.

For CC(=O)C1=C(O)/C(=C(\C)Nc2ccc(S(N)(=O)=O)cc2)C(=O)OC1=O, the inhibition in vivo at 0.5 mg/kg (Rattus norvegicus [1]) was 12%.

CC(=O)C1=C(O)/C(=C(\C)Nc2ccccc2O)C(=O)OC1=O showed an inhibition in vivo at 25 mg/kg (Rattus norvegicus [2]) of -12% and an ED50 (Rattus norvegicus [3]) of 2.8 mg/kg.

Compound CCCCC(=O)Oc1ccc(N/C(C)=C2\C(=O)OC(=O)C(C(C)=O)=C2O)cc1 has an inhibition in vivo at 0.5 mg/kg (Rattus norvegicus [1]) of 34% and an inhibition in vivo at 25 mg/kg (Rattus norvegicus [2]) of 36%.

CC(=O)C1=C(O)/C(=C(\C)Nc2cccc(NS(=O)(=O)c3ccccc3)c2)C(=O)OC1=O was tested, and the inhibition in vivo at 25 mg/kg (Rattus norvegicus [2]) was 7% and the ED50 (Rattus norvegicus [3]) was 1.3 mg/kg.

CC(=O)C1=C(O)/C(=C(\C)Nc2ccc(NC=O)cc2)C(=O)OC1=O showed an inhibition in vivo at 0.5 mg/kg (Rattus norvegicus [1]) of 49% and an inhibition in vivo at 25 mg/kg (Rattus norvegicus [2]) of -6%.

In the case of CCCC(=O)Oc1ccc(N/C(C)=C2\C(=O)OC(=O)C(C(C)=O)=C2O)cc1, the ED50 (Rattus norvegicus [3]) is reported as 1.5 mg/kg.

Compound CNc1cc(N/C(C)=C2\C(=O)OC(=O)C(C(C)=O)=C2O)ccc1O has an inhibition in vivo at 0.5 mg/kg (Rattus norvegicus [1]) of -6%.

Work on CC(=O)C1=C(O)/C(=C(\C)Nc2ccccc2NC=O)C(=O)OC1=O yielded an inhibition in vivo at 0.5 mg/kg (Rattus norvegicus [1]) of 52% and an inhibition in vivo at 25 mg/kg (Rattus norvegicus [2]) of 31%.

Work on CCC(=O)Oc1ccc(N/C(C)=C2\C(=O)OC(=O)C(C(C)=O)=C2O)cc1 yielded an inhibition in vivo at 0.5 mg/kg (Rattus norvegicus [1]) of 16%.

CC(=O)C1=C(O)/C(=C(\C)Nc2cccc(C(N)=O)c2)C(=O)OC1=O gave an inhibition in vivo at 0.5 mg/kg (Rattus norvegicus [1]) of -16%.

For CC(=O)C1=C(O)/C(=C(\C)N2CCOCC2)C(=O)OC1=O, the inhibition in vivo at 0.5 mg/kg (Rattus norvegicus [1]) was 2%.

CCCCCCC(=O)Oc1ccc(N/C(C)=C2\C(=O)OC(=O)C(C(C)=O)=C2O)cc1 was tested, and the inhibition in vivo at 0.5 mg/kg (Rattus norvegicus [1]) was 21%.

In the case of CC(=O)C1=C(O)/C(=C(\C)Nc2ccc(NS(N)(=O)=O)cc2)C(=O)OC1=O, the inhibition in vivo at 25 mg/kg (Rattus norvegicus [2]) is reported as 10% and the ED50 (Rattus norvegicus [3]) is reported as 0.3 mg/kg.

CC(=O)C1=C(O)/C(=C(\C)Nc2cccc(NS(N)(=O)=O)c2)C(=O)OC1=O showed an inhibition in vivo at 0.5 mg/kg (Rattus norvegicus [1]) of 45% and an inhibition in vivo at 25 mg/kg (Rattus norvegicus [2]) of 13%.

In the case of CC(=O)C1=C(O)/C(=C(\C)Nc2cccc(NC(N)=O)c2)C(=O)OC1=O, the inhibition in vivo at 0.5 mg/kg (Rattus norvegicus [1]) is reported as 45% and the inhibition in vivo at 25 mg/kg (Rattus norvegicus [2]) is reported as 6%.

With CC(=O)C1=C(O)/C(=C(\C)Nc2ccc(O)c(NS(C)(=O)=O)c2)C(=O)OC1=O the inhibition in vivo at 0.5 mg/kg (Rattus norvegicus [1]) was 38%.

With CC(=O)C1=C(O)/C(=C(\C)Nc2cccc(NC(=O)C(=O)C(=O)O)c2)C(=O)OC1=O the inhibition in vivo at 25 mg/kg (Rattus norvegicus [2]) was 21% and the ED50 (Rattus norvegicus [3]) was 0.03 mg/kg.

In the case of CC(=O)C1=C(O)/C(=C(\C)Nc2ccccc2N)C(=O)OC1=O, the ED50 (Rattus norvegicus [3]) is reported as 27.5 mg/kg.

In the case of CC(=O)C1=C(O)/C(=C(\C)Nc2ccc(OCC(=O)O)cc2)C(=O)OC1=O, the inhibition in vivo at 25 mg/kg (Rattus norvegicus [2]) is reported as 2% and the ED50 (Rattus norvegicus [3]) is reported as 0.5 mg/kg.

CC(=O)C1=C(O)/C(=C(\C)Nc2cccc(O)c2)C(=O)OC1=O gave an inhibition in vivo at 25 mg/kg (Rattus norvegicus [2]) of 0% and an ED50 (Rattus norvegicus [3]) of 1.6 mg/kg.

CCCC(=O)Nc1cccc(N/C(C)=C2\C(=O)OC(=O)C(C(C)=O)=C2O)c1 gave an inhibition in vivo at 0.5 mg/kg (Rattus norvegicus [1]) of 58%.

In the case of CC(=O)Oc1ccc(N/C(C)=C2\C(=O)OC(=O)C(C(C)=O)=C2O)cc1, the inhibition in vivo at 0.5 mg/kg (Rattus norvegicus [1]) is reported as 41%.

CC(=O)C1=C(O)/C(=C(\C)Nc2c(O)cccc2O)C(=O)OC1=O gave an inhibition in vivo at 0.5 mg/kg (Rattus norvegicus [1]) of -22%.

CCC(=O)Nc1cccc(N/C(C)=C2\C(=O)OC(=O)C(C(C)=O)=C2O)c1 was tested, and the inhibition in vivo at 25 mg/kg (Rattus norvegicus [2]) was 70% and the ED50 (Rattus norvegicus [3]) was 0.2 mg/kg.

In the case of CC(=O)CCC(=O)Nc1cccc(N/C(C)=C2\C(=O)OC(=O)C(C(C)=O)=C2O)c1, the ED50 (Rattus norvegicus [3]) is reported as 0.4 mg/kg.

CC(=O)C1=C(O)/C(=C(\C)Nc2cccc(N)c2)C(=O)OC1=O gave an ED50 (Rattus norvegicus [3]) of 0.3 mg/kg.

CC(=O)C1=C(O)/C(=C(\C)Nc2cccc(NC(=N)NS(=O)(=O)c3ccc(C)cc3)c2)C(=O)OC1=O was tested, and the inhibition in vivo at 0.5 mg/kg (Rattus norvegicus [1]) was 2%.

CC(=O)C1=C(O)/C(=C(\C)Nc2ccc(NS(C)(=O)=O)cc2)C(=O)OC1=O showed an inhibition in vivo at 0.5 mg/kg (Rattus norvegicus [1]) of 20%.

With CNC(=O)c1cc(N/C(C)=C2\C(=O)OC(=O)C(C(C)=O)=C2O)ccc1O the inhibition in vivo at 0.5 mg/kg (Rattus norvegicus [1]) was 38%.

CC(=O)C1=C(O)/C(=C(\C)Nc2cccc(NS(C)(=O)=O)c2)C(=O)OC1=O gave an inhibition in vivo at 0.5 mg/kg (Rattus norvegicus [1]) of 28%.

Work on CC(=O)C1=C(O)/C(=C(\C)Nc2cccc(N3C(=O)CCC3=O)c2)C(=O)OC1=O yielded an inhibition in vivo at 0.5 mg/kg (Rattus norvegicus [1]) of 22%.

With CC(=O)C1=C(O)/C(=C(\C)Nc2ccc(OC(=O)C(C)(C)C)cc2)C(=O)OC1=O the inhibition in vivo at 0.5 mg/kg (Rattus norvegicus [1]) was 3%.

CC(=O)C1=C(O)/C(=C(\C)Nc2ccc(OC(N)=O)cc2)C(=O)OC1=O was tested, and the inhibition in vivo at 0.5 mg/kg (Rattus norvegicus [1]) was 19%.

CC(=O)C1=C(O)/C(=C(\C)Nc2cc(C(F)(F)F)cc(C(F)(F)F)c2)C(=O)OC1=O showed an inhibition in vivo at 0.5 mg/kg (Rattus norvegicus [1]) of 14%.

Work on CNC(=O)c1cccc(N/C(C)=C2\C(=O)OC(=O)C(C(C)=O)=C2O)c1 yielded an inhibition in vivo at 0.5 mg/kg (Rattus norvegicus [1]) of 24%.

In the case of COc1ccc(N/C(C)=C2\C(=O)OC(=O)C(C(C)=O)=C2O)cc1NC(C)=O, the inhibition in vivo at 0.5 mg/kg (Rattus norvegicus [1]) is reported as 27%.

Compound CC(=O)C1=C(O)/C(=C(\C)Nc2cc(NS(=O)(=O)c3ccccc3)cc(NS(=O)(=O)c3ccccc3)c2)C(=O)OC1=O has an inhibition in vivo at 0.5 mg/kg (Rattus norvegicus [1]) of -9%.

For CCCCCC(=O)Oc1ccc(N/C(C)=C2\C(=O)OC(=O)C(C(C)=O)=C2O)cc1, the ED50 (Rattus norvegicus [3]) was 12.1 mg/kg.

For CC(=O)Nc1ccccc1N/C(C)=C1\C(=O)OC(=O)C(C(C)=O)=C1O, the inhibition in vivo at 0.5 mg/kg (Rattus norvegicus [1]) was -12%.

CC(=O)C1=C(O)/C(=C(\C)Nc2cccc(C(=O)NC3C(=O)NC(=O)NC3=O)c2)C(=O)OC1=O showed an inhibition in vivo at 0.5 mg/kg (Rattus norvegicus [1]) of 39%.

CC(=O)c1c(O)oc(=O)c(C(C)=O)c1O was tested, and the ED50 (Rattus norvegicus [3]) was 14 mg/kg.

In the case of CC(=O)C1=C(O)/C(=C(\C)Nc2ccc(NS(=O)(=O)c3ccccc3)cc2)C(=O)OC1=O, the inhibition in vivo at 0.5 mg/kg (Rattus norvegicus [1]) is reported as 4%.

CC(=O)NCc1cc(N/C(C)=C2\C(=O)OC(=O)C(C(C)=O)=C2O)ccc1O was tested, and the inhibition in vivo at 0.5 mg/kg (Rattus norvegicus [1]) was 1%.

With CC(=O)C1=C(O)/C(=C(\C)Nc2ccc3oc(C)nc3c2)C(=O)OC1=O the inhibition in vivo at 0.5 mg/kg (Rattus norvegicus [1]) was 13%.

CC(=O)C1=C(O)/C(=C(\C)Nc2cccc(NC=O)c2)C(=O)OC1=O gave an inhibition in vivo at 0.5 mg/kg (Rattus norvegicus [1]) of 22%.

In the case of CC(=O)C1=C(O)/C(=C(\C)Nc2ccc(NC(N)=O)cc2)C(=O)OC1=O, the inhibition in vivo at 0.5 mg/kg (Rattus norvegicus [1]) is reported as 38% and the inhibition in vivo at 25 mg/kg (Rattus norvegicus [2]) is reported as -17%.

With CC(=O)C1=C(O)/C(=C(\C)Nc2ccc(S)cc2)C(=O)OC1=O the ED50 (Rattus norvegicus [3]) was 1.9 mg/kg.

CCC(=O)Nc1ccc(N/C(C)=C2\C(=O)OC(=O)C(C(C)=O)=C2O)cc1 was tested, and the ED50 (Rattus norvegicus [3]) was 1.6 mg/kg.

In the case of CCOC(=O)Nc1cccc(N/C(C)=C2\C(=O)OC(=O)C(C(C)=O)=C2O)c1, the ED50 (Rattus norvegicus [3]) is reported as 0.4 mg/kg.

Compound CCCCCC(=O)c1c(O)oc(=O)c(C(=O)CCCCC)c1O has an ED50 (Rattus norvegicus [3]) of 6 mg/kg.

For CC(=O)C1=C(O)/C(=C(\C)Nc2cccc(C(=O)N(C)C)c2)C(=O)OC1=O, the inhibition in vivo at 0.5 mg/kg (Rattus norvegicus [1]) was 10%.

In the case of CC(=O)C1=C(O)/C(=C(\C)Nc2ccc(Br)cc2)C(=O)OC1=O, the inhibition in vivo at 0.5 mg/kg (Rattus norvegicus [1]) is reported as 0%.

For CC(=O)Nc1ccc(O)c(N/C(C)=C2\C(=O)OC(=O)C(C(C)=O)=C2O)c1, the inhibition in vivo at 0.5 mg/kg (Rattus norvegicus [1]) was 40% and the inhibition in vivo at 25 mg/kg (Rattus norvegicus [2]) was 4%.

Compound CC(=O)C1=C(O)/C(=C(\C)Nc2cccc(S(N)(=O)=O)c2)C(=O)OC1=O has an inhibition in vivo at 0.5 mg/kg (Rattus norvegicus [1]) of 45%.

Work on CC(=O)C1=C(O)/C(=C(\C)Nc2cccc(OCC(=O)O)c2)C(=O)OC1=O yielded an inhibition in vivo at 0.5 mg/kg (Rattus norvegicus [1]) of 6%.

CNc1cccc(N/C(C)=C2\C(=O)OC(=O)C(C(C)=O)=C2O)c1 was tested, and the inhibition in vivo at 0.5 mg/kg (Rattus norvegicus [1]) was -8%.

CC(=O)C1=C(O)/C(=C(\C)Nc2ccc(N)cc2)C(=O)OC1=O gave an inhibition in vivo at 0.5 mg/kg (Rattus norvegicus [1]) of 58% and an inhibition in vivo at 25 mg/kg (Rattus norvegicus [2]) of 23%.

Work on CC(=O)C1=C(O)/C(=C(\C)Nc2cccc(NC(=O)C(C)C)c2)C(=O)OC1=O yielded an inhibition in vivo at 0.5 mg/kg (Rattus norvegicus [1]) of 72% and an inhibition in vivo at 25 mg/kg (Rattus norvegicus [2]) of 46%.
